The target in experiment [1] is Histone acetyltransferase p300 (Homo sapiens) (UniProt Q09472). The experiment is described as follows: Inhibition of EP300 in human BrCa-MZ-01 cells assessed as K-score by measuring ALDHbr cells by LSR2 cytometer. The experiment is classed as cell-based. An outline of the steps:
(§1)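 Breast cancer lines exposed continuously for 72 h in adherent culture to a range of doses centred on the MTS-derived IC50 (72 h MTS, absorbance 540 nm). ALDHbr fraction measured by ALDEFLUOR flow cytometry (LSR2) with DEAB control. K-score = linear regression coefficient between untreated condition and the log10 dose at which ALDHbr proportion changes by 50% versus control.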

Experiment [2] shares this target. The experiment is described as follows: Inhibition of EP300 in human SUM159 cells assessed as K-score by measuring ALDHbr cells by LSR2 cytometer. The experiment is classed as cell-based. In a few lines:
as §1

The target is the same in experiment [3]. The experiment is described as follows: Inhibition of EP300 in human S68 cells assessed as K-score by measuring ALDHbr cells by LSR2 cytometer. It is filed as cell-based. In a few lines: as §1
Experiment [4] has the same target. Description: Inhibition of EP300 in human MDA-MB-436 cells assessed as K-score by measuring ALDHbr cells by LSR2 cytometer. The experiment is classed as cell-based. An outline of the steps: as §1
Experiment [5] shares this target. The experiment is described as follows: Inhibition of EP300 in human SUM149 cells assessed as K-score by measuring ALDHbr cells by LSR2 cytometer. It is filed as cell-based. An outline of the steps:
as §1

The test system of experiment [6] is SUM-159-PT. The experiment is described as follows: Anticancer activity against human SUM159 cells assessed as decrease in primary tumor sphere formation incubated for 72 hrs by Extreme limiting dilution analysis. The experiment is classed as functional, cell-based. An outline of the steps:
(§2)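 Cells drug-treated in adherent culture for 72 h, then plated as single cells in ultra-low attachment 96-well plates in serum-free mammary epithelium basal medium. Plating at 25/10/5/3/2/1 cells per well, 18–36 wells per condition. Wells with ≥1 sphere after 10 days scored positive. Secondary spheres were made by dissociating primary spheres. Frequency by ELDA; n = 4; pairwise chi-square test.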

The test system of experiment [7] is SUM-159-PT. The experiment is described as follows: Anticancer activity against human SUM159 cells assessed as decrease in secondary tumor sphere formation incubated for 72 hrs by Extreme limiting dilution analysis. It is filed as functional, cell-based. An outline of the steps:
as §2

Experiment [8] has as its system Proteasome. Description: Inhibition of proteasome in human BrCa-MZ-01 cells assessed as K-score by measuring ALDHbr cells by LSR2 cytometer. Particulars: condition breast cancer. In a few lines:
as §1

Experiment [9] relates to Proteasome. Description: Inhibition of proteasome in human MDA-MB-436 cells assessed as K-score by measuring ALDHbr cells by LSR2 cytometer. Particulars: condition breast cancer. An outline of the steps: as §1
For experiment [10], the system named is Proteasome. Description: Inhibition of proteasome in human SUM159 cells assessed as K-score by measuring ALDHbr cells by LSR2 cytometer. Particulars: condition breast cancer. An outline of the steps: as §1
Experiment [11] relates to Proteasome. The experiment is described as follows: Inhibition of proteasome in human SUM149 cells assessed as K-score by measuring ALDHbr cells by LSR2 cytometer. Particulars: condition breast cancer. An outline of the steps: as §1
The test system of experiment [12] is Proteasome. The experiment is described as follows: Inhibition of proteasome in human S68 cells assessed as K-score by measuring ALDHbr cells by LSR2 cytometer. Particulars: condition breast cancer. An outline of the steps:
as §1

Experiment [13] deals with Runt-related transcription factor 1 (Homo sapiens) (UniProt Q01196). Description: Inhibition of RUNX1 in human BrCa-MZ-01 cells assessed as K-score by measuring ALDHbr cells by LSR2 cytometer. It is filed as cell-based. In a few lines: (§3)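 Cell lines exposed for 72 h in adherent culture to a range of concentrations centred on the MTS-derived IC50. ALDHbr proportion measured by ALDEFLUOR flow cytometry (LSR2). K-score is the linear regression coefficient, on log10-transformed doses, between the untreated condition and the dose predicted to give a 50% decrease or increase in ALDHbr proportion versus control.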
Runt-related transcription factor 1 (Homo sapiens), sequence (Q01196 whole entry): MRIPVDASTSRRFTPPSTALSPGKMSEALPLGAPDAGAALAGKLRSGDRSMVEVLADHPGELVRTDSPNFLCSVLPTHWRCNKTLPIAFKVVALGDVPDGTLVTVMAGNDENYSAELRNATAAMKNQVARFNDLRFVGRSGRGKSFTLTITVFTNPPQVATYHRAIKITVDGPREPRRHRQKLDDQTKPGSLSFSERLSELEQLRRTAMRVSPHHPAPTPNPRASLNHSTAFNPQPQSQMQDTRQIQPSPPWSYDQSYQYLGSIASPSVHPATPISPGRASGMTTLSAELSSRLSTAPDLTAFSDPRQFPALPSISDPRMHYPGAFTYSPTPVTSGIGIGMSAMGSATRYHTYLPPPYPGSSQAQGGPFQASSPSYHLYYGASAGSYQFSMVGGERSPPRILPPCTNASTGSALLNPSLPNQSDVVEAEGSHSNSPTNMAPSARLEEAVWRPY

The target is the same in experiment [14]. The experiment is described as follows: Inhibition of RUNX1 in human SUM149 cells assessed as K-score by measuring ALDHbr cells by LSR2 cytometer. The experiment is classed as cell-based. An outline of the steps:
as §3

Experiment [15] shares this target. The experiment is described as follows: Inhibition of RUNX1 in human S68 cells assessed as K-score by measuring ALDHbr cells by LSR2 cytometer. It is filed as cell-based. In a few lines: as §3
For experiment [16] the target is unchanged. Description: Inhibition of RUNX1 in human SUM159 cells assessed as K-score by measuring ALDHbr cells by LSR2 cytometer. The experiment is classed as cell-based. In a few lines:
as §3

For experiment [17] the target is unchanged. The experiment is described as follows: Inhibition of RUNX1 in human MDA-MB-436 cells assessed as K-score by measuring ALDHbr cells by LSR2 cytometer. It is filed as cell-based. An outline of the steps: as §3
Experiment [18] relates to MDA-MB-436. The experiment is described as follows: Antitumor activity against human MDA-MB-436 cells assessed as K-score by measuring ALDHbr cells by LSR2 cytometer. It is filed as functional. In a few lines:
as §3

Experiment [19] can be described thus: Antitumor activity against human S68 cells assessed as K-score by measuring ALDHbr cells by LSR2 cytometer. The experiment is classed as functional. In a few lines:
as §3

Experiment [20] concerns SUM-159-PT. The experiment is described as follows: Antitumor activity against human SUM159 cells assessed as K-score by measuring ALDHbr cells by LSR2 cytometer. The experiment is classed as functional. An outline of the steps: as §3
A short description of experiment [21]: Antitumor activity against human BrCa-MZ-01 cells assessed as K-score by measuring ALDHbr cells by LSR2 cytometer. It is filed as functional. In a few lines:
as §3

The subject of experiment [22] is SUM149PT. Description: Antitumor activity against human SUM149 cells assessed as K-score by measuring ALDHbr cells by LSR2 cytometer. The experiment is classed as functional. In a few lines: as §3
Experiment [23] has as its target T1, Double-stranded RNA-specific editase 1 (Homo sapiens) (UniProt P78563).
T1 sequence (whole entry): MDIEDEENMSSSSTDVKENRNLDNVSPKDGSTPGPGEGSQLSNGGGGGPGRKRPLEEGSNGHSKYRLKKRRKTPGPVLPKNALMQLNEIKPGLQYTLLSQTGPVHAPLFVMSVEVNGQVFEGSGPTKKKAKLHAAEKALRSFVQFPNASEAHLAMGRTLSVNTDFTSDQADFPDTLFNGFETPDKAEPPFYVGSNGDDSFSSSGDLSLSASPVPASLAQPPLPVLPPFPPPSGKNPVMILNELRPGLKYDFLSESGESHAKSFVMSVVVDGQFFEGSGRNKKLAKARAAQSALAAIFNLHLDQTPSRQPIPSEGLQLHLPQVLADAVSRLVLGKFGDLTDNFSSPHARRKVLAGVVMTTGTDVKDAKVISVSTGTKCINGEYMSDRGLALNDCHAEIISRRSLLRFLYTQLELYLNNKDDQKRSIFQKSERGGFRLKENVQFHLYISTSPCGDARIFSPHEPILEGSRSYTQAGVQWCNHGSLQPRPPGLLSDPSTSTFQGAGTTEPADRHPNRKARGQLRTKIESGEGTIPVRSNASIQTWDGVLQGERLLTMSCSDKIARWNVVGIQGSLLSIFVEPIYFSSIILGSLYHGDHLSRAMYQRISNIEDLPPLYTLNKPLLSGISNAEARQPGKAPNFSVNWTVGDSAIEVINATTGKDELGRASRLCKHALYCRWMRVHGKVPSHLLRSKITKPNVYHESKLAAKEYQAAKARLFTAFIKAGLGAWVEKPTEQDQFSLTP
Description: Inhibition of ADARB1 in human S68 cells assessed as K-score by measuring ALDHbr cells by LSR2 cytometer. The experiment is classed as cell-based. An outline of the steps:
as §1

Experiment [24] has as its target T1, Double-stranded RNA-specific editase 1 (Homo sapiens). The experiment is described as follows: Inhibition of ADARB1 in human SUM149 cells assessed as K-score by measuring ALDHbr cells by LSR2 cytometer. It is filed as cell-based. An outline of the steps:
as §1

Experiment [25] has the same target. The experiment is described as follows: Inhibition of ADARB1 in human MDA-MB-436 cells assessed as K-score by measuring ALDHbr cells by LSR2 cytometer. It is filed as cell-based. In a few lines: as §1
The target is the same in experiment [26]. The experiment is described as follows: Inhibition of ADARB1 in human BrCa-MZ-01cells assessed as K-score by measuring ALDHbr cells by LSR2 cytometer. It is filed as cell-based. In a few lines: as §1
The target is the same in experiment [27]. Description: Inhibition of ADARB1 in human SUM159 cells assessed as K-score by measuring ALDHbr cells by LSR2 cytometer. It is filed as cell-based. An outline of the steps: as §1

Molecules are shown by their SMILES. Activity calls are given as the source filed them. No cut-off for these calls is given here.

Histone acetyltransferase p300 (Homo sapiens), sequence (Q09472 whole entry): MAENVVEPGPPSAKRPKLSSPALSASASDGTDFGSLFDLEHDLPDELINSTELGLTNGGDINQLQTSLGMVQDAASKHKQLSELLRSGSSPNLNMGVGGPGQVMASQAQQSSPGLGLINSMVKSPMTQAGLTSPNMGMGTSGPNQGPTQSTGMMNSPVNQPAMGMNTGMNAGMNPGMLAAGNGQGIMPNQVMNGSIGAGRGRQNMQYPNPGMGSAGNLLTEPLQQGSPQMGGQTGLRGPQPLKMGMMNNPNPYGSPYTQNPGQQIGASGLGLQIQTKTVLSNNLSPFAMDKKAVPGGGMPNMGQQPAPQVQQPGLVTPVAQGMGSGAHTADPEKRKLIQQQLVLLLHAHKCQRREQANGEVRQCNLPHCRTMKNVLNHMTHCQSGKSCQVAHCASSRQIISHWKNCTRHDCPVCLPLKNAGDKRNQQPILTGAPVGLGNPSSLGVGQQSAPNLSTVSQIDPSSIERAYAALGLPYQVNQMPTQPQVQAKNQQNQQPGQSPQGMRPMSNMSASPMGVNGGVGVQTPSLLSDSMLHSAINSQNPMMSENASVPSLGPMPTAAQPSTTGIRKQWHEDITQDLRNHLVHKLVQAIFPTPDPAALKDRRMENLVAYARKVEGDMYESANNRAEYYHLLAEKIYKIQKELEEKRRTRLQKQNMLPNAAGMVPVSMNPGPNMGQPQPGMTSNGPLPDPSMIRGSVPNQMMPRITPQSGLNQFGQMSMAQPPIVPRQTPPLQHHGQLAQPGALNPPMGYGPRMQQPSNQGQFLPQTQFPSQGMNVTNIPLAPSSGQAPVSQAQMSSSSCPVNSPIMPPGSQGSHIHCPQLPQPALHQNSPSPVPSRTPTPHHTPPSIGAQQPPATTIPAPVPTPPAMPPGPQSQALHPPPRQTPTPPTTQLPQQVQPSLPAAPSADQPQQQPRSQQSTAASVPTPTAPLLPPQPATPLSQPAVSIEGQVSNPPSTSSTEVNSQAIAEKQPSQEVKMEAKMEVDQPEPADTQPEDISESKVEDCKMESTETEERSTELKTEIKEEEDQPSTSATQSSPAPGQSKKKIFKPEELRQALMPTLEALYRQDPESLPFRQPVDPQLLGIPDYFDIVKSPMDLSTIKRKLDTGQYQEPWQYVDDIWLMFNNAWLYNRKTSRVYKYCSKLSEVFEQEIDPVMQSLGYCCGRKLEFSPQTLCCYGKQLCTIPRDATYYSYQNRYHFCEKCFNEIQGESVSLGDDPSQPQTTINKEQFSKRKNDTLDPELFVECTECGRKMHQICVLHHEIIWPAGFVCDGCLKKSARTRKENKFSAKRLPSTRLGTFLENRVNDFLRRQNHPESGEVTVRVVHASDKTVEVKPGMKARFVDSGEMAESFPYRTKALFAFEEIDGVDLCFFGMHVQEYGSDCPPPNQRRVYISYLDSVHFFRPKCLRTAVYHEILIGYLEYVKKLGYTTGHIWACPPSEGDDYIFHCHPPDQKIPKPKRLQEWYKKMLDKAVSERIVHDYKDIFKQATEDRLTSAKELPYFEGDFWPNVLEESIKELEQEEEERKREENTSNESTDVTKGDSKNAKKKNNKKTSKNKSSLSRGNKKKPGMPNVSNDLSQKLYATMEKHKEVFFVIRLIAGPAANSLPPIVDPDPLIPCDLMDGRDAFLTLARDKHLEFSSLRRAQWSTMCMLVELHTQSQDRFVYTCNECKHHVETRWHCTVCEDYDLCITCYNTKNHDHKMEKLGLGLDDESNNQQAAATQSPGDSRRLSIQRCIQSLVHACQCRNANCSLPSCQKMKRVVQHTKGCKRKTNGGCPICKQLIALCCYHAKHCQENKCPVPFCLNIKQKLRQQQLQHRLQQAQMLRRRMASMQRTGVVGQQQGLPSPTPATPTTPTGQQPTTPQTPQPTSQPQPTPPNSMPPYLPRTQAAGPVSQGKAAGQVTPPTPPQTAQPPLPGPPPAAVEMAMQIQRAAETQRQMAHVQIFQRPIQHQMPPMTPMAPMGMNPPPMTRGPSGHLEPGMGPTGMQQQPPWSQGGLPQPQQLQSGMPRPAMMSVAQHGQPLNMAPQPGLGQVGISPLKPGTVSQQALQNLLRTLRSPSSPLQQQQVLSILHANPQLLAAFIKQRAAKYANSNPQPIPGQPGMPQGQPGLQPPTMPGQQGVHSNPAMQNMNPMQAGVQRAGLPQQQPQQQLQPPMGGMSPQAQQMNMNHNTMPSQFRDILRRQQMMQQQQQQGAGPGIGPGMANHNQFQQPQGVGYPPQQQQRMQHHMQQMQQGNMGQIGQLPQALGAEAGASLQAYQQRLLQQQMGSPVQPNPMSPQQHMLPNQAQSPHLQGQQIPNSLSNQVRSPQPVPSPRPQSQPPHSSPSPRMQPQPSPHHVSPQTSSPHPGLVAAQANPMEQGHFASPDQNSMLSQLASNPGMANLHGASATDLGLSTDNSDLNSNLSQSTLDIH

For `COc1ccc(CCc2nc3cc(-c4c(C)noc4C)ccc3n2C[C@H](C)N2CCOCC2)cc1Cl`, the Activity in experiment [1] was -0.01; in experiment [2] it was -0.02; in experiment [3] it was 0.08; in experiment [4], -0.04; in experiment [5] it was 0.1.
`CC#C[C@]1(O)CC[C@H]2[C@@H]3CCC4=CC(=O)CCC4=C3[C@@H](c3ccc(N(C)C)cc3)C[C@@]21C`: the outcome in experiment [6] and in experiment [7] was Active.
Take `CC(C)C[C@H](NC(=O)[C@H](CCc1ccccc1)NC(=O)CN1CCOCC1)C(=O)N[C@@H](Cc1ccccc1)C(=O)N[C@@H](CC(C)C)C(=O)[C@@]1(C)CO1` [CARFILZOMIB]: the Activity is -0.08 in experiment [8]; -0.08 in experiment [9]; 0.01 in experiment [10]; -0.03 in experiment [11]; -0.09 in experiment [12].
On to `O=C1CN=C(c2ccc[nH]2)c2cc(Cl)ccc2N1`, for which the Activity in [13] was -0.04; in [14], -0.04; in experiment [15], -0.07; in experiment [16] it was 0.09; in [17] it was 0.
`CCC(=O)N1CCOc2c(cc(-c3ccc(OC)c(OC)c3)cc2OC[C@H]2CCCN(C)C2)C1`: the Activity was found to be 0.01 in experiment [1]; 0.02 in [2]; 0.22 in [3]; 0.14 in experiment [4]; 0.1 in experiment [5].
For `CC(C)C[C@H](NC(=O)[C@H](Cc1ccccc1)NC(=O)c1cnccn1)B(O)O` [BORTEZOMIB], the Activity in [8] is listed as -0.07; in experiment [9] it was -0.06; in experiment [10], 0.07; in experiment [11] it was -0.11; in [12], -0.14.
With `CCN(CC)CCCC(C)Nc1ccnc2cc(Cl)ccc12` (centres undefined) [CHLOROQUINE], the Activity in experiment [18] was -0.06; in [19] it was -0.02; in [20], 0.04; in [21], -0.02; in [22], -0.01.
Turning to `Nc1ncnc2c1nnn2[C@@H]1O[C@H](CO)[C@@H](O)[C@H]1O`, the Activity was -0.01 in experiment [23]; 0.12 in experiment [24]; -0.02 in experiment [25]; -0.01 in experiment [26]; -0.11 in [27].
In the case of `CCCc1cc(C)[nH]c(=O)c1CNC(=O)c1cc(-c2ccnc(N3CCN(C)CC3)c2)cc2c1cnn2C(C)C`, the result in experiment [6] and in [7] was inactive.

The values above are taken from ChEMBL document CHEMBL5712908, “A genome-wide RNAi screen reveals essential therapeutic targets of breast cancer stem cells” (2019).
